{"source": "ChEMBL document CHEMBL4665633", "about": "“Cereblon versus VHL: Hijacking E3 ligases against each other using PROTACs” (Bioorg Med Chem, 2019)", "assay_type_in_all_cases": "cell-based", "key": {"[1]": {"molecular_target": "T1, Protein cereblon/von Hippel-Lindau disease tumor suppressor (Homo sapiens, UniProt P40337+Q96SW2)", "T1 sequence (P40337 whole entry, looked up)": "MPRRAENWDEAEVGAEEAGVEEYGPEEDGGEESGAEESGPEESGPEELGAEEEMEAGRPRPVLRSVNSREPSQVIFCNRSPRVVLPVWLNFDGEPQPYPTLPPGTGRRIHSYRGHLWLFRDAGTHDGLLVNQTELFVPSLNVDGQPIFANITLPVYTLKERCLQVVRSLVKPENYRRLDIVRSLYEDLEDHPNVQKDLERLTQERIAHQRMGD", "T1 sequence (Q96SW2 whole entry, looked up)": "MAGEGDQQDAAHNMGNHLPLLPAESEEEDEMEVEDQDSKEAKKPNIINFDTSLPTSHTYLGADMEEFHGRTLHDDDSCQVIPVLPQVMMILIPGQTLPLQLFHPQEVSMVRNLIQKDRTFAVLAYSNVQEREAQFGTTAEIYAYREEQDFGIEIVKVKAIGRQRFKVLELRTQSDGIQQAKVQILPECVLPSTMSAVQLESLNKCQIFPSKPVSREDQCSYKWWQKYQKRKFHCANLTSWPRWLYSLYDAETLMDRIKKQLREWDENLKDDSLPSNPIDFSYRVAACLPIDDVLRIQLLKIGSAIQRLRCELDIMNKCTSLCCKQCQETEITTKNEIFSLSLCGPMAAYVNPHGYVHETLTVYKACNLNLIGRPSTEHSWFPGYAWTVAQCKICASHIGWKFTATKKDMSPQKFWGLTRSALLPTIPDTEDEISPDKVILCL", "experiment": "Protac activity at VHL/CRBN in HEK293 cells assessed as pVHL19 protein abundance at 500 nM after 4 hrs by Western blot analysis relative to DMSO", "outline": "(§1)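 HEK293 cells (DMEM, 10% FBS, penicillin/streptomycin, L-glutamine; 37 °C, 5% CO2; ≤30 passages) seeded at 1 × 10⁶ per well overnight, then treated with compound at 0.1% v/v final DMSO. Cells were lysed in RIPA with protease inhibitors and benzonase, then clarified. Equal Bradford-quantified protein was immunoblotted for CRBN/VHL. Bands were normalised to β-tubulin and expressed as % of mean 0.1% DMSO vehicle.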"}, "[2]": {"molecular_target": "T1, Protein cereblon/von Hippel-Lindau disease tumor suppressor", "experiment": "Protac activity at VHL/CRBN in human HeLa cells assessed as CRBN protein abundance at 5000 nM after 4 hrs by Western blot analysis relative to DMSO", "outline": "(§2)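 HeLa cells (5 × 10⁵, DMEM + 10% FBS, 37 °C, 5% CO₂, ≤30 passages) seeded overnight, then treated 4 h with compound at single or graded concentrations (0.1% v/v DMSO final). RIPA lysates equalised by Bradford; SDS-PAGE and anti-CRBN/anti-VHL immunoblots; bands normalised to β-tubulin and expressed as % of mean DMSO vehicle. DC₅₀ from fit of band intensity versus log[concentration].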"}, "[3]": {"molecular_target": "T1, Protein cereblon/von Hippel-Lindau disease tumor suppressor", "experiment": "Protac activity at VHL/CRBN in human HeLa cells assessed as pVHL30 protein abundance at 5 nM after 4 hrs by Western blot analysis relative to DMSO", "outline": "as §2"}, "[4]": {"molecular_target": "T1, Protein cereblon/von Hippel-Lindau disease tumor suppressor", "experiment": "Protac activity at VHL/CRBN in HEK293 cells assessed as CRBN protein abundance at 1000 nM after 4 hrs by Western blot analysis relative to DMSO", "outline": "as §1"}, "[5]": {"molecular_target": "T1, Protein cereblon/von Hippel-Lindau disease tumor suppressor", "experiment": "Protac activity at VHL/CRBN in human HeLa cells assessed as CRBN protein abundance at 1 uM after 1 hr by Western blot analysis relative to DMSO", "outline": "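HeLa cells (DMEM, 10% FBS, penicillin/streptomycin, L-glutamine; 37 °C, 5% CO2) seeded at 5 × 10⁵ per well overnight, then treated in 0.1% v/v final DMSO. Cells were lysed in RIPA with protease inhibitors and benzonase, and equal protein was run on SDS-PAGE/nitrocellulose blots probed with anti-CRBN. Bands were normalised to β-tubulin and expressed relative to mean 0.1% DMSO vehicle.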"}, "[6]": {"molecular_target": "T1, Protein cereblon/von Hippel-Lindau disease tumor suppressor", "experiment": "Protac activity at VHL/CRBN in HEK293 cells assessed as pVHL30 protein abundance at 1 uM after 24 hrs by Western blot analysis relative to DMSO", "outline": "as §1"}, "[7]": {"molecular_target": "T1, Protein cereblon/von Hippel-Lindau disease tumor suppressor", "experiment": "Protac activity at VHL/CRBN in HEK293 cells assessed as CRBN protein abundance at 1 uM after 2 hrs by Western blot analysis relative to DMSO", "outline": "as §1"}, "[8]": {"molecular_target": "T1, Protein cereblon/von Hippel-Lindau disease tumor suppressor", "experiment": "Protac activity at VHL/CRBN in HEK293 cells assessed as pVHL19 protein abundance at 1000 nM after 4 hrs by Western blot analysis relative to DMSO", "outline": "as §1"}, "[9]": {"molecular_target": "T1, Protein cereblon/von Hippel-Lindau disease tumor suppressor", "experiment": "Protac activity at VHL/CRBN in human HeLa cells assessed as pVHL30 protein abundance at 1 uM after 24 hrs by Western blot analysis relative to DMSO", "outline": "(§3)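 HeLa cells seeded overnight, then exposed to 1 µM compound (0.1% v/v DMSO final) over a time course. Cells were DPBS-washed and RIPA-lysed with protease inhibitors and benzonase; equal protein was loaded. Immunoblots for CRBN and VHL isoforms were quantified against β-tubulin and reported relative to the averaged 0.1% DMSO vehicle.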"}, "[10]": {"molecular_target": "T1, Protein cereblon/von Hippel-Lindau disease tumor suppressor", "experiment": "Protac activity at VHL/CRBN in HEK293 cells assessed as pVHL19 protein abundance at 1 uM after 24 hrs by Western blot analysis relative to DMSO", "outline": "as §1"}, "[11]": {"molecular_target": "T1, Protein cereblon/von Hippel-Lindau disease tumor suppressor", "experiment": "Protac activity at VHL/CRBN in human HeLa cells assessed as CRBN protein abundance at 100 nM after 4 hrs by Western blot analysis relative to DMSO", "outline": "as §2"}, "[12]": {"molecular_target": "T1, Protein cereblon/von Hippel-Lindau disease tumor suppressor", "experiment": "Protac activity at VHL/CRBN in human HeLa cells assessed as pVHL19 protein abundance at 5 nM after 4 hrs by Western blot analysis relative to DMSO", "outline": "as §2"}, "[13]": {"molecular_target": "T1, Protein cereblon/von Hippel-Lindau disease tumor suppressor", "experiment": "Protac activity at VHL/CRBN in HEK293 cells assessed as pVHL30 protein abundance at 5 nM after 4 hrs by Western blot analysis relative to DMSO", "outline": "as §1"}, "[14]": {"molecular_target": "T1, Protein cereblon/von Hippel-Lindau disease tumor suppressor", "experiment": "Protac activity at VHL/CRBN in HEK293 cells assessed as CRBN protein abundance at 1 uM after 4 hrs by Western blot analysis relative to DMSO", "outline": "as §1"}, "[15]": {"molecular_target": "T1, Protein cereblon/von Hippel-Lindau disease tumor suppressor", "experiment": "Protac activity at VHL/CRBN in human HeLa cells assessed as pVHL19 protein abundance at 1 uM after 1 hr by Western blot analysis relative to DMSO", "outline": "as §3"}, "[16]": {"molecular_target": "T1, Protein cereblon/von Hippel-Lindau disease tumor suppressor", "experiment": "Protac activity at VHL/CRBN in human HeLa cells assessed as CRBN protein abundance at 1 uM after 12 hrs by Western blot analysis relative to DMSO", "outline": "as §3"}, "[17]": {"molecular_target": "T1, Protein cereblon/von Hippel-Lindau disease tumor suppressor", "experiment": "Protac activity at VHL/CRBN in HEK293 cells assessed as pVHL30 protein abundance at 5000 nM after 4 hrs by Western blot analysis relative to DMSO", "outline": "as §1"}, "[18]": {"molecular_target": "T1, Protein cereblon/von Hippel-Lindau disease tumor suppressor", "experiment": "Protac activity at VHL/CRBN in HEK293 cells assessed as CRBN protein abundance at 10 nM after 4 hrs by Western blot analysis relative to DMSO", "outline": "as §1"}, "[19]": {"molecular_target": "T1, Protein cereblon/von Hippel-Lindau disease tumor suppressor", "experiment": "Protac activity at VHL/CRBN in human HeLa cells assessed as pVHL19 protein abundance at 50 nM after 4 hrs by Western blot analysis relative to DMSO", "outline": "as §2"}, "[20]": {"molecular_target": "T1, Protein cereblon/von Hippel-Lindau disease tumor suppressor", "experiment": "Protac activity at VHL/CRBN in HEK293 cells assessed as pVHL30 protein abundance at 500 nM after 4 hrs by Western blot analysis relative to DMSO", "outline": "as §1"}, "[21]": {"molecular_target": "T1, Protein cereblon/von Hippel-Lindau disease tumor suppressor", "experiment": "Protac activity at VHL/CRBN in human HeLa cells assessed as pVHL30 protein abundance at 1 uM after 4 hrs by Western blot analysis relative to DMSO", "outline": "as §3"}, "[22]": {"molecular_target": "T1, Protein cereblon/von Hippel-Lindau disease tumor suppressor", "experiment": "Protac activity at VHL/CRBN in HEK293 cells assessed as CRBN protein abundance at 500 nM after 4 hrs by Western blot analysis relative to DMSO", "outline": "as §1"}, "[23]": {"molecular_target": "T1, Protein cereblon/von Hippel-Lindau disease tumor suppressor", "experiment": "Protac activity at VHL/CRBN in HEK293 cells assessed as pVHL30 protein abundance at 10000 nM after 4 hrs by Western blot analysis relative to DMSO", "outline": "as §1"}, "[24]": {"molecular_target": "T1, Protein cereblon/von Hippel-Lindau disease tumor suppressor", "experiment": "Protac activity at VHL/CRBN in human HeLa cells assessed as pVHL30 protein abundance at 5000 nM after 4 hrs by Western blot analysis relative to DMSO", "outline": "as §2"}, "[25]": {"molecular_target": "T1, Protein cereblon/von Hippel-Lindau disease tumor suppressor", "experiment": "Protac activity at VHL/CRBN in human HeLa cells assessed as CRBN protein abundance at 5 nM after 4 hrs by Western blot analysis relative to DMSO", "outline": "as §2"}, "[26]": {"molecular_target": "T1, Protein cereblon/von Hippel-Lindau disease tumor suppressor", "experiment": "Protac activity at VHL/CRBN in human HeLa cells assessed as pVHL30 protein abundance at 1 uM after 2 hrs by Western blot analysis relative to DMSO", "outline": "as §3"}}, "data": [{"smiles": "Cc1ncsc1-c1ccc(CNC(=O)[C@@H]2C[C@@H](O)CN2C(=O)[C@@H](NC(=O)COCCCCCOCCOCCCCCOCC(=O)NCCNc2cccc3c2C(=O)N(C2CCC(=O)NC2=O)C3=O)C(C)(C)C)cc1", "note": "(stereo partly specified)", "values": [{"measurement": "Activity", "setting": "[1]", "value": 113, "unit": "%"}, {"measurement": "Activity", "setting": "[2]", "value": 49, "unit": "%"}, {"measurement": "Activity", "setting": "[3]", "value": 61, "unit": "%"}, {"measurement": "Activity", "setting": "[4]", "value": 23, "unit": "%"}, {"measurement": "Activity", "setting": "[5]", "value": 57, "unit": "%"}, {"measurement": "Activity", "setting": "[6]", "value": 101, "unit": "%"}, {"measurement": "Activity", "setting": "[7]", "value": 9, "unit": "%"}, {"measurement": "Activity", "setting": "[8]", "value": 119, "unit": "%"}, {"measurement": "Activity", "setting": "[9]", "value": 97, "unit": "%"}, {"measurement": "Activity", "setting": "[10]", "value": 101, "unit": "%"}, {"measurement": "Activity", "setting": "[11]", "value": 70, "unit": "%"}, {"measurement": "Activity", "setting": "[12]", "value": 87, "unit": "%"}, {"measurement": "Activity", "setting": "[13]", "value": 117, "unit": "%"}, {"measurement": "Activity", "setting": "[14]", "value": 6, "unit": "%"}, {"measurement": "Activity", "setting": "[15]", "value": 100, "unit": "%"}, {"measurement": "Activity", "setting": "[16]", "value": 12, "unit": "%"}, {"measurement": "Activity", "setting": "[17]", "value": 124, "unit": "%"}, {"measurement": "Activity", "setting": "[18]", "value": 113, "unit": "%"}, {"measurement": "Activity", "setting": "[19]", "value": 95, "unit": "%"}, {"measurement": "Activity", "setting": "[20]", "value": 130, "unit": "%"}, {"measurement": "Activity", "setting": "[21]", "value": 103, "unit": "%"}, {"measurement": "Activity", "setting": "[22]", "value": 27, "unit": "%"}, {"measurement": "Activity", "setting": "[23]", "value": 128, "unit": "%"}, {"measurement": "Activity", "setting": "[24]", "value": 143, "unit": "%"}, {"measurement": "Activity", "setting": "[25]", "value": 85, "unit": "%"}, {"measurement": "Activity", "setting": "[26]", "value": 89, "unit": "%"}]}]}
